Key:
Liver microsome [1] = assay: Drug level in human liver microsomes treated with [14C]-rivoglitazone at 20 uM after 2 to 4 hrs by radio-HPLC/LC-MS/MS analysis in presence of UDPGA, UDPGA/SAM and NADPH-generating system; type: ADME
Cytochrome P450 2C8 = target: T1, Cytochrome P450 2C8 (Homo sapiens, UniProt P10632); assay: Activity of human CYP2C8 expressed in microsomes isolated from baculovirus infected insect cell assessed as enzyme-mediated 5-hydroxy-5-(4-((6-methoxy-1-methyl-1H-benzo[d]imidazol-2-yl)methoxy)benzyl)thiazolidine-2,4-dione formation at 20 uM after 2 hrs by radio-HPLC/LC-MS/MS analysis in presence of NADPH-generating system and NADPH-generating system/SAM; type: ADME
T1 sequence (P10632 whole entry): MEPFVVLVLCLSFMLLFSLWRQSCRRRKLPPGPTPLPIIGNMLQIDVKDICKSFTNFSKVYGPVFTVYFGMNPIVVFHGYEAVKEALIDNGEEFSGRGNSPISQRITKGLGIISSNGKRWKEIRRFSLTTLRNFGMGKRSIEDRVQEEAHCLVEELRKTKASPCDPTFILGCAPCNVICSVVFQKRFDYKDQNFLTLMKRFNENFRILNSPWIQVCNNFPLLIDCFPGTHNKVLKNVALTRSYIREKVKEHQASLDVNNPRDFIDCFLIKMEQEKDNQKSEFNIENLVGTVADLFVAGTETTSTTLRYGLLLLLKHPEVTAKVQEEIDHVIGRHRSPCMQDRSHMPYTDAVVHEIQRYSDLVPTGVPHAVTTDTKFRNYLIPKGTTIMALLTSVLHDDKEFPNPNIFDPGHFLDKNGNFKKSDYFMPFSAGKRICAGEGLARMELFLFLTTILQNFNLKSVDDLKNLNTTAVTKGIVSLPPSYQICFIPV
Outline: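 Baculovirus/insect-cell microsomes expressing single human CYPs, 1 mg/ml protein, with 50 mM potassium phosphate (pH 7.4) or 100 mM Tris-HCl (pH 7.5). NADPH-generating system: 2 mM NADP⁺, 20 mM glucose 6-phosphate, 2 units/ml G6PDH, 10 mM MgCl₂. [¹⁴C]rivoglitazone at 20 μM, 2 h at 37°C with shaking. Control used insect-cell control supersomes. Stopped with acetonitrile; supernatant concentrated under nitrogen; metabolites analysed by radio-HPLC, LC-MS and LC-MS/MS.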

[2] = Drug metabolism in human hepatocytes assessed as formation of 3-(4-((6-methoxy-1-methyl-1H-benzo[d]imidazol-2-yl)methoxy)phenyl)-2-(methylsulfonyl)propanamide at 30 uM after 3 hrs by radio-HPLC/LC-MS/MS analysis in presence of NADPH-generating system/SAM; type: ADME, cell-based, Hepatocyte
[3] = target: T2, UDP-glucuronosyltransferase 1A7 (Homo sapiens, UniProt Q9HAW7); assay: Activity of human UGT1A7 expressed in microsomes isolated from baculovirus infected insect cell assessed as enzyme-mediated (2S,3S,4S,5R,6R)-6-((1-carboxy-2-(4-((6-methoxy-1-methyl-1H-benzo[d]imidazol-2-yl)methoxy)phenyl)ethylthio)carbonylamino)-3,4,5-trihydroxytetrahydro-2H-pyran-2-carboxylic acid formation at 20 uM after 4 hrs by radio-HPLC/LC-MS/MS analysis in presence of UDPGA; type: ADME
T2 sequence (Q9HAW7 whole entry): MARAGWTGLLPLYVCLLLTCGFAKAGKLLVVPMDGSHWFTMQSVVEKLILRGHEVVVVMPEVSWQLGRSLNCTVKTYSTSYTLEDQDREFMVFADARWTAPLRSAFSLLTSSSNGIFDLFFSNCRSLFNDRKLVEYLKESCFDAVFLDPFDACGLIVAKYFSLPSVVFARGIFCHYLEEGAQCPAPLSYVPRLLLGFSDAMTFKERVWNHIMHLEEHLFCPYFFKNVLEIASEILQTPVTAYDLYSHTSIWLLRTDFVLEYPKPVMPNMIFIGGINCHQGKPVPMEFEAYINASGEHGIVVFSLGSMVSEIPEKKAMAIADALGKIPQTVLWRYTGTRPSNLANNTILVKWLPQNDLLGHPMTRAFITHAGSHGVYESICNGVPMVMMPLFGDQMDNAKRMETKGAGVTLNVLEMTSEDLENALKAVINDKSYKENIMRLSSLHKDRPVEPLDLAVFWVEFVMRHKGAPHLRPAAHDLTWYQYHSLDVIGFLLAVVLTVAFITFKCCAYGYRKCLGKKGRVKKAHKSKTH

[4] = Drug metabolism in cynomolgus monkey liver microsomes assessed as formation of 3-(4-((6-methoxy-1-methyl-1H-benzo[d]imidazol-2-yl)methoxy)phenyl)-2-(methylthio)propanoic acid at 20 uM after 2 to 4 hrs by radio-HPLC/LC-MS/MS analysis in presence of NADPH-generating system/SAM and UDPGA/SAM; type: ADME, Macaca fascicularis
[5] = target: T3, UDP-glucuronosyltransferase 2B7 (Homo sapiens, UniProt P16662); assay: Activity of human UGT2B7 expressed in microsomes isolated from baculovirus infected insect cell assessed as enzyme-mediated 5-(4-((6-hydroxy-1-methyl-1H-benzo[d]imidazol-2-yl)methoxy)benzyl)thiazolidine-2,4-dione formation at 20 uM after 4 hrs by radio-HPLC/LC-MS/MS analysis in presence of NADPH-generating system/SAM; type: ADME
T3 sequence (P16662 whole entry): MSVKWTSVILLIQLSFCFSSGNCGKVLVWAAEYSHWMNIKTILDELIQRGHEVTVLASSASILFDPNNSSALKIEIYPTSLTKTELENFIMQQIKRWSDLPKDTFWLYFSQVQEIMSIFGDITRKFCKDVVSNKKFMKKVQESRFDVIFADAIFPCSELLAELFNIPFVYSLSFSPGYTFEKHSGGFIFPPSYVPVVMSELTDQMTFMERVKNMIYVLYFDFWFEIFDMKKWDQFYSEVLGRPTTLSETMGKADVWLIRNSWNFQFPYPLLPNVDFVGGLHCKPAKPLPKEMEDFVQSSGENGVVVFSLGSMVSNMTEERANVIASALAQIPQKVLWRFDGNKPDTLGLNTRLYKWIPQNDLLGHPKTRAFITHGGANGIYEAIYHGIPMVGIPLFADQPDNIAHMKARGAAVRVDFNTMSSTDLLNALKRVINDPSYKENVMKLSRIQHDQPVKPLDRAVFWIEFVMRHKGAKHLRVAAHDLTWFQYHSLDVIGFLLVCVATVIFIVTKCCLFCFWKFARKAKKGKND

[6] = target: T3, UDP-glucuronosyltransferase 2B7; assay: Activity of human UGT2B7 expressed in microsomes isolated from baculovirus infected insect cell assessed as enzyme-mediated 2-hydroxy-3-(4-((6-methoxy-1-methyl-1H-benzo[d]imidazol-2-yl)methoxy)phenyl)propanamide formation at 20 uM after 4 hrs by radio-HPLC/LC-MS/MS analysis in presence of NADPH-generating system and NADPH-generating system/SAM in presence of UDPGA and UDPGA/SAM; type: ADME
[7] = target: T3, UDP-glucuronosyltransferase 2B7; assay: Activity of human UGT2B7 expressed in microsomes isolated from baculovirus infected insect cell assessed as enzyme-mediated 3-(4-((6-methoxy-1-methyl-1H-benzo[d]imidazol-2-yl)methoxy)phenyl)-2-(methylsulfonyl)propanamide formation at 20 uM after 4 hrs by radio-HPLC/LC-MS/MS analysis in presence of NADPH-generating system/SAM; type: ADME
Liver microsome [8] = assay: Drug metabolism in Sprague-Dawley rat liver microsomes assessed as formation of 5-hydroxy-5-(4-((6-methoxy-1-methyl-1H-benzo[d]imidazol-2-yl)methoxy)benzyl)thiazolidine-2,4-dione at 20 uM after 2 hrs by radio-HPLC/LC-MS/MS analysis in presence of NADPH-generating system and NADPH-generating system/SAM; type: ADME
[9] = Drug metabolism in cynomolgus monkey liver microsomes assessed as formation of 3-(4-((6-methoxy-1-methyl-1H-benzo[d]imidazol-2-yl)methoxy)phenyl)-2-(methylthio)propanamide at 20 uM after 2 hrs by radio-HPLC/LC-MS/MS analysis in presence of NADPH-generating system/SAM; type: ADME, Macaca fascicularis
[10] = target: T2, UDP-glucuronosyltransferase 1A7; assay: Activity of human UGT1A7 expressed in microsomes isolated from baculovirus infected insect cell assessed as enzyme-mediated (2S,3S,4S,5R,6R)-3,4,5-trihydroxy-6-(5-(4-((6-methoxy-1-methyl-1H-benzo[d]imidazol-2-yl)methoxy)benzyl)-2,4-dioxothiazolidin-3-yl)tetrahydro-2H-pyran-2-carboxylic acid formation at 20 uM after 4 hrs by radio-HPLC/LC-MS/MS analysis in presence of UDPGA; type: ADME

SMILES | Drug metabolism (Liver microsome [1]) | Drug metabolism (Cytochrome P450 2C8) | Drug metabolism [2] | Drug metabolism [3] | Drug metabolism [4] | Drug metabolism [5] | Drug metabolism [6] | Drug metabolism [7] | Drug metabolism (Liver microsome [8]) | Drug metabolism [9] | Drug metabolism [10]
COc1ccc2nc(COc3ccc(CC(S)C(=O)O)cc3)n(C)c2c1 (stereo unspecified) | metabolite_detected | – | – | – | – | – | – | – | – | – | –
COc1ccc2nc(COc3ccc(C[14CH]4SC(=O)NC4=O)cc3)n(C)c2c1.Cl (racemic) | – | metabolite_detected | metabolite_detected | metabolite_not_detected | metabolite_detected | metabolite_not_detected | metabolite_not_detected | metabolite_not_detected | metabolite_detected | metabolite_detected | metabolite_not_detected

Reference: ChEMBL document CHEMBL3526048, “In vitro metabolism of rivoglitazone, a novel peroxisome proliferator-activated receptor γ agonist, in rat, monkey, and human liver microsomes and freshly isolated hepatocytes” (Drug Metab Dispos, 2011)
